Measurements taken from PubChem BioAssay.
Inconclusive results are not listed.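 Rule for the calls, unless noted: active = inhibition over a set limit, the all-compound mean plus 3 SD, in both replicate runs; inconclusive = over that limit in just one replicate run; inactive = at or under that limit in both runs.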

Legend:
[1] = OD615 S. cerevisiae growth inhibition, permissive medium, pilot counter-assay, permissive growth control for S. cerevisiae lifespan shortening project (AID 705;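 active = growth inhibition above 25% in both replicates, a cutoff set 3 SD above the mean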); details: OD615, 24 h, at 10 µM, active compounds read high
Outline: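 Material: engineered DeaD yeast; compound dosing: one dose 10 µM, DMSO 0.25% final; measure: yeast growth inhibition indicated by reduced 24 h OD615; detection: OD615 turbidity read; incubation: cells pre-grown 4 h, then 24 h compound exposure, 30 °C humidified; medium: permissive synthetic complete medium with raffinose and galactose carbon sources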

[2] = Restrictive medium S. cerevisiae growth inhibition, OD615, pilot screen of yeast lifespan reduction project, restrictive growth control (AID 706;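 active = growth inhibition above a set limit, 3 SD over mean compound inhibition, in both replicates, cut at about 43% in these data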;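 note: modified DeaD lifespan yeast strain shifted to restrictive glucose medium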); details: OD615, 48 h, at 10 µM, active compounds read high
Outline: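 material = engineered S. cerevisiae DeaD strain | medium = glucose-based CSMM-D restrictive medium | times = 4 h pre-incubation, 48 h exposure at 30 °C | technique = OD615 absorbance reading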

[3] = viability gain of MRP-1-high H69AR cells under doxorubicin, pilot screen, MRP-1 activator project, CellTiter-Glo, duplicate (AID 807;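 active = viability increase at or above a cutoff of the median across tested compounds plus 3 SD, cut at about 8.5% in these data, passing the limit was not always enough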;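 note: compound pretreatment 18-22 h then 72 h combined with doxorubicin; 0% = doxorubicin alone and 100% = vehicle without doxorubicin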); details: H69AR viability with doxorubicin, CellTiter-Glo luminescence; at 10 µM; active compounds read high
[4] = growth suppression of beta-catenin knockout HCT116, pilot screen, human colon tumor cells (AID 823;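 active = cell viability at or below a set limit in both duplicate runs, the limit being the all-compound median minus 4 SD, cut at about 23% in these data, passing the limit was not always enough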;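 note: 0% = wells killed by 20 µM Hyamine and 100% = untreated DMSO cell wells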); details: CellTiter-Glo, 60 h, at 10 µM, active compounds read low
[5] = growth suppression of PTEN-deleted HCT116, pilot screen, cell-based, HCT116 clonal line, CellTiter-Glo (AID 824;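 active = viability at or below 27.92% in each of two runs, the all-compound median minus 4 SD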;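 note: 0% = 20 µM Hyamine control and 100% = vehicle cell control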); details: 60 h, at 10 µM, active compounds read low
[6] = inhibitors of the yeast RAM network, pilot screen, dse1pr::URA3 reporter, 5-FOA selection (AID 869);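 note: 0% = DMSO wells with no growth and 100% = 10 µM 1-NA-PP1 with full growth; RAM network block rescues cells from 5-FOA so hits raise OD615 growth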; details: S. cerevisiae dse1pr::URA3 5-FOA growth, OD615, 2 d; at 10 µM; active compounds read high; strain carries analog-sensitive mutant Cbk1 kinase
[7] = RAM signaling pathway blockade in yeast – S. cerevisiae, Pdr1DBD-CYC8 efflux-inhibited sensitized strain, primary screen (AID 1298;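 active = RAM network inhibition above 8.4% in each of two replicates, 3 SD over the compound average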;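 note: 0% = DMSO untreated cells without growth and 100% = 10 µM 1-NA-PP1 full growth; higher means more yeast growth rescued from 5-FOA killing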); details: S. cerevisiae cbk1-as DSE1-URA3 strain, 5-FOA growth OD615, 2 d; at 50 µM; active compounds read high

CCN1CCN(Cc2ccc(NC(=O)CC3Oc4ccc(C)cc4NC3=O)cc2)CC1 (stereo not given)
inactive: growth inhibition [1] -3.29% | growth inhibition [2] 1.68% | viability increase [3] -0.91% | viability [4] 93% | viability [5] 101% | inhibition [6] 0.29% | RAM network inhibition [7] 2.33%

O=C1CC(c2ccccc2)C(C(=O)Nc2ccccc2F)N1 (stereo not given)
inactive: growth inhibition [1] -17.2% | growth inhibition [2] 2% | viability increase [3] -0.74% | viability [4] 104% | viability [5] 99.3% | inhibition [6] 0.81% | RAM network inhibition [7] 4.18%

O=C(CCCC1=NS(=O)(=O)c2ccccc2N1)N1CCN(c2ccc(Cl)cc2)CC1
inactive: growth inhibition [1] -17.7% | growth inhibition [2] -0.86% | viability increase [3] -0.04% | viability [4] 91.7% | viability [5] 78.3% | inhibition [6] 0.37% | RAM network inhibition [7] 0.9%

O=C(C1CCCN(S(=O)(=O)c2cccc3cccnc23)C1)N1CCN(c2ccc(F)cc2)CC1 (stereo not given)
inactive: growth inhibition [1] 2.49% | growth inhibition [2] 2.17% | viability increase [3] -0.16% | viability [4] 47.9% | viability [5] 61.8% | inhibition [6] -0.585% | RAM network inhibition [7] 2.25%

O=C(NCCCn1ccnc1)c1cc(C2CC2)on1
inactive: growth inhibition [1] -14.9% | growth inhibition [2] -11.1% | viability increase [3] 0.19% | viability [4] 105% | viability [5] 103% | inhibition [6] 1.95% | RAM network inhibition [7] 6.12%

COc1cc(NC(=O)CN2CC(c3ccccc3)CC2=O)cc(OC)c1 (stereo not given)
inactive: growth inhibition [1] -20.8% | growth inhibition [2] -10.4% | viability increase [3] 0.18% | viability [4] 100% | viability [5] 99.4% | inhibition [6] 1.27% | RAM network inhibition [7] 1.83%

CCOC(=O)CSc1nccc(N(C)C)c1C#N
inactive: growth inhibition [1] -5.06% | growth inhibition [2] 7.88% | viability increase [3] 1.04% | viability [4] 99% | viability [5] 100% | inhibition [6] 0.83% | RAM network inhibition [7] 4.81%

Cc1cccc(-c2noc(CCc3ccccc3)n2)c1
inactive: growth inhibition [1] -13.3% | growth inhibition [2] -12% | viability increase [3] 0.39% | viability [4] 102% | viability [5] 98.1% | inhibition [6] 1.13% | RAM network inhibition [7] 2.14%

CCCCC(=O)Nc1ncc2c(n1)CC(C)(C)CC2=O
inactive: growth inhibition [1] -7.95% | growth inhibition [2] -5.04% | viability increase [3] -2.35% | viability [4] 96.1% | viability [5] 98.2% | inhibition [6] 2.94% | RAM network inhibition [7] 1.03%

Cc1cc(C)cc(N(CC(=O)N2CCN(c3ccccc3)CC2)S(=O)(=O)c2c(C)noc2C)c1
inactive: growth inhibition [1] -14.4% | growth inhibition [2] -10.2% | viability increase [3] -3.46% | viability [4] 62.6% | viability [5] 67.5% | inhibition [6] 0.57% | RAM network inhibition [7] 6.09%

O=C1CN(C(=O)COC(=O)C2CC(=O)N(Cc3ccco3)C2)c2ccccc2N1 (stereo not given)
inactive: growth inhibition [1] -12% | growth inhibition [2] -16.7% | viability increase [3] -2.08% | viability [4] 102% | viability [5] 104% | inhibition [6] 1.06% | RAM network inhibition [7] 4.09%

CCOC(=O)c1nc2ccccc2s1
inactive: growth inhibition [1] -4.63% | growth inhibition [2] -15.7% | viability increase [3] -2.72% | viability [4] 99.2% | viability [5] 97.4% | inhibition [6] 1.02% | RAM network inhibition [7] 1.61%

COc1ccc(NC(=O)CSc2nnc(Cn3c(=O)sc4ccccc43)n2C)cc1
inactive: growth inhibition [1] -3.85% | growth inhibition [2] 7.49% | viability increase [3] -4.99% | viability [4] 111% | viability [5] 98.4% | inhibition [6] 2.43% | RAM network inhibition [7] 1.51%

O=C(Nc1nccs1)c1ccc(S(=O)(=O)N2CCCCC2)cc1
inactive: growth inhibition [1] -9.01% | growth inhibition [2] -1.44% | viability increase [3] 0.89% | viability [4] 94% | viability [5] 90% | inhibition [6] 1.73% | RAM network inhibition [7] 5.88%

COc1ccc(C(=O)Nc2ccc(Cl)cc2C(=O)NCc2ccco2)cc1OC
inactive: growth inhibition [1] -0.55% | growth inhibition [2] -8.55% | viability increase [3] -4.93% | viability [4] 73.4% | viability [5] 68.9% | inhibition [6] 0.625% | RAM network inhibition [7] 7.76%

CCCOc1ccc(N2C(=O)CC(N3CCN(c4ccccc4F)CC3)C2=O)cc1 (stereo not given)
inactive: growth inhibition [1] -0.95% | growth inhibition [2] -3.87% | viability increase [3] 1.4% | viability [4] 94.7% | viability [5] 96.4% | inhibition [6] 0.125% | RAM network inhibition [7] 7.05%

Cc1nn(-c2ccccc2)c2c1C(c1ccncc1)C(C#N)=C(N)O2 (stereo not given)
inactive: growth inhibition [1] -12.9% | growth inhibition [2] -0.78% | viability increase [3] -0.07% | viability [4] 92.8% | viability [5] 89.6% | inhibition [6] 0.975% | RAM network inhibition [7] 4.36%

O=C(CSc1nc2c(cnn2-c2ccc(F)cc2)c(=O)[nH]1)N1CCOCC1
inactive: growth inhibition [1] -14.2% | growth inhibition [2] -19.8% | viability increase [3] -3.32% | viability [4] 96.7% | viability [5] 91.4% | inhibition [6] 3.16% | RAM network inhibition [7] 6.85%

COc1ccc(N(CC(=O)N2CCN(C)CC2)S(=O)(=O)c2ccccc2)cc1OC
inactive: growth inhibition [1] -16.8% | growth inhibition [2] -19.4% | viability increase [3] -1.07% | viability [4] 104% | viability [5] 91.8% | inhibition [6] 0.195% | RAM network inhibition [7] 1.1%

CCSc1nnc(Cc2cc(=O)[nH]c(=O)[nH]2)n1-c1ccc(Cl)cc1
inactive: growth inhibition [1] -15.2% | growth inhibition [2] -10% | viability increase [3] -0.84% | viability [4] 104% | viability [5] 102% | inhibition [6] 1.5% | RAM network inhibition [7] -0.99%

COc1cccc(Cn2nnc(C(=O)NCc3ccc(F)cc3)c2N)c1
inactive: growth inhibition [1] -5.24% | growth inhibition [2] -6.34% | viability increase [3] -1.74% | viability [4] 95% | viability [5] 85.6% | inhibition [6] 0.99% | RAM network inhibition [7] 3.37%

Cn1c(SCC(=O)N2CCCCC2)nc2c([nH]c3ccccc32)c1=O
inactive: growth inhibition [1] -3.83% | growth inhibition [2] -3.68% | viability increase [3] -6.06% | viability [4] 61.4% | viability [5] 44% | inhibition [6] 2.85% | RAM network inhibition [7] 4.75%

CCOC(=O)C1=C(C)NC(=O)NC1c1c(O)ccc2ccccc12 (stereo not given)
inactive: growth inhibition [1] -11.6% | growth inhibition [2] -12.7% | viability increase [3] -3.39% | viability [4] 97.6% | viability [5] 95.4% | inhibition [6] 0.77% | RAM network inhibition [7] 2.29%

O=C(c1ccccc1)c1ccc2nc(N3CCN(C(=O)c4ccco4)CC3)c3nncn3c2c1
inactive: growth inhibition [1] -3.47% | growth inhibition [2] 11.3% | viability increase [3] -3.94% | viability [4] 65.3% | viability [5] 72.7% | inhibition [6] 2.05% | RAM network inhibition [7] -0.16%

COc1cccc(-c2nc(CS(=O)CC(=O)NCc3ccccc3Cl)c(C)o2)c1 (stereo not given)
inactive: growth inhibition [1] -0.545% | growth inhibition [2] 5.44% | viability increase [3] -3.78% | viability [4] 92.4% | viability [5] 91.9% | inhibition [6] 0.79% | RAM network inhibition [7] 10%

O=S(=O)(c1ccccc1)n1ccc2ccccc21
inactive: growth inhibition [1] -3% | growth inhibition [2] 5.11% | viability increase [3] -5.11% | viability [4] 87.4% | viability [5] 89.1% | inhibition [6] 0.255% | RAM network inhibition [7] 6.25%

CC1CCc2nn(CC(=O)NC3CCCC3)cc2C1 (stereo not given)
inactive: growth inhibition [1] 0.6% | growth inhibition [2] 10.9% | viability increase [3] -1.14% | viability [4] 105% | viability [5] 92.9% | inhibition [6] 0.925% | RAM network inhibition [7] 0.63%

COc1ccc(C2CC(=O)C3=C(C2)NC(C)=C(C#N)C3c2ccc(N(C)C)cc2)cc1 (stereo not given)
inactive: growth inhibition [1] -6.35% | growth inhibition [2] 7.55% | viability increase [3] 0.06% | viability [4] 78.5% | viability [5] 75.8% | inhibition [6] 2.72% | RAM network inhibition [7] 5.79%

O=C(CCS(=O)CCC(=O)NCc1ccccc1)NCc1ccccc1
inactive: growth inhibition [1] -2.28% | growth inhibition [2] 6.21% | viability increase [3] -0.32% | viability [4] 97.9% | viability [5] 102% | inhibition [6] 0.92% | RAM network inhibition [7] 4.15%

COC(=O)c1ccsc1NC(=O)C1=COCCO1
inactive: growth inhibition [1] -9% | growth inhibition [2] -1.36% | viability increase [3] -0.42% | viability [4] 106% | viability [5] 102% | inhibition [6] 0.91% | RAM network inhibition [7] 2.35%

CC1CCC(n2c(=S)[nH]c3ccccc3c2=O)CC1 (stereo not given)
inactive: growth inhibition [1] 13% | growth inhibition [2] 23% | viability increase [3] -4.34% | viability [4] 81.5% | viability [5] 75.4% | inhibition [6] 0.285% | RAM network inhibition [7] 5.25%

Cc1noc(C(=O)Nc2c(C)nn(Cc3ccccc3)c2C)c1Cl
inactive: growth inhibition [1] -7.73% | growth inhibition [2] 7.98% | viability increase [3] 0.04% | viability [4] 93.1% | viability [5] 88.7% | inhibition [6] 2.25% | RAM network inhibition [7] 3.63%

CCOC(=O)c1c(C)[nH]c(C(=O)OC)c1CCC(=O)OC
inactive: growth inhibition [1] -9.89% | growth inhibition [2] -23.6% | viability increase [3] -2.86% | viability [4] 90.8% | viability [5] 91.9% | inhibition [6] 2.56% | RAM network inhibition [7] 2.65%

O=C(CSc1cn(CCNC(=O)c2cccs2)c2ccccc12)NCC1CCCO1 (stereo not given)
inactive: growth inhibition [1] -13.8% | growth inhibition [2] -23.4% | viability increase [3] 0.16% | viability [4] 96.2% | viability [5] 96.1% | inhibition [6] 1.61% | RAM network inhibition [7] 1.6%

CNC(=O)N(C1=NCC(C)(C)S1)c1ccc(F)c(Cl)c1
inactive: growth inhibition [1] -4.53% | growth inhibition [2] -16.6% | viability increase [3] -6.94% | viability [4] 40.4% | viability [5] 35.7% | inhibition [6] 1.26% | RAM network inhibition [7] 4.61%
